Measurements as given in the EternaBench riboswitch data.

Tested on: MS2 coat protein
Test: apparent Kd, MS2 coat protein; higher = weaker binding; RNA-MaP array; FMN 200 µM where present
How it was run: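 Green signal from SNAP-549-labelled MS2 coat protein was normalised to red-channel RNA signal and to the median Fmax of control clusters. The protein was titrated from 0.7 or 1.5 nM, doubling to 3 µM, without and then with constant ligand, over designs transcribed by stalled E. coli RNA polymerase on Illumina sequencing-chip clusters, in 100 mM Tris-HCl pH 7.5, 80 mM KCl, 4 mM MgCl2, BSA, DTT, yeast tRNA and Tween-20. The apparent Kd is the median of filtered per-cluster binding-curve fits.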

[1] = designed as: ON switch for flavin mononucleotide, no ligand
[2] = ligand present: flavin mononucleotide, designed as: ON switch for flavin mononucleotide
[3] = designed as: OFF switch for flavin mononucleotide, no ligand
[4] = ligand present: flavin mononucleotide, designed as: OFF switch for flavin mononucleotide

UGUGGGAGUCAGAAGGAGUAUUCUACAUGAGGAUCACCCAUGUCUGGUACUAGGAUAUGGGUCUGGACGGACUAAGGUCCCGUA
apparent Kd [1]: 753 nM | apparent Kd [2]: 196 nM

GGUGCGUUUGUGAGGAUAUGCUGGUCCUUGGAUCUGCAGAAGGCACAUGAGGAUCACCCAUGUGGUGUCGUACC
apparent Kd [3]: 293 nM | apparent Kd [4]: 36.5 nM

UGACGGAGCAGAGGAUAUACAUGAGGAUCACCCAUGUAAAUGAAAGAUAGCAGCAAAGCUGCAAUGUAGAAGGCUGCUCCGUCA
apparent Kd [3]: 29.8 nM | apparent Kd [4]: 84.9 nM

AUUUAAAAGUCAGGAUAUGGUAGAUUAUUCUUAUCAGAAGGGAUUAUUAUACUCAAGUACAUGAGGAUCACCCAUGUUAAAUCA
apparent Kd [1]: 18.1 nM | apparent Kd [2]: 10.2 nM

UGCCUACAUGAGGAUCACCCAUGUGAGGAUAUCCUGCGAGGAUCAAAAGAUCCUCGUGGGAGAAGGCGCUUGGA
apparent Kd [3]: 18.9 nM | apparent Kd [4]: 32.3 nM

GUAGCAUUGAGAGGAUAUCCAUAUCCGAAAGGGACAUGAGGAUCACCCAUGUCGCGAAAGCGGUGGGAGAAGGCUCUAUGCUAC
apparent Kd [1]: 4.92 nM | apparent Kd [2]: 5.01 nM

UUCAGCUCGUGAGGAUAUACAUGUGCUGGAAACAGCAUUAAAUUUUUCACAUGAGGAUCACCCAUGUAGAAGGCACGAGCUGAG
apparent Kd [3]: 16.6 nM | apparent Kd [4]: 39.8 nM

GAUAAGGGAGGAUAUACGGAACGGUUUAUGCUCAGUGAGGCACAUGAGGAUCACCCAUGUAGAAGGCCCGACAG
apparent Kd [3]: 28.2 nM | apparent Kd [4]: 120 nM

GUACAUGAGCAGAAGGGCAUUUAAUUAGAUUUUUAUGUUGAUCAGAAAUGCAGGAUAUGUUAAACAUGAGGAUCACCCAUGUAC
apparent Kd [1]: 218 nM | apparent Kd [2]: 24.1 nM

UUAAUUAAUUAAUUAUACAUGAGGAUCACCCAUGUAAGUGAUCAGGAUAUCAGCUCGAAUAGAGCUGAGAAGGGAUACAUGAAU
apparent Kd [1]: 144 nM | apparent Kd [2]: 118 nM

UUGUGGGAGACAGGAUAUGUACGGAAGGUCCACGUACAUGAGGAUCACCCAUGUCCAGGCUUCAGACAGAAGGGUCACCAGGUG
apparent Kd [1]: 595 nM | apparent Kd [2]: 45.4 nM

CGCACUUAGCGAGGAUAUGUUAAACAUGAGGAUCACCCAUGUGAUUUAGUAUCAAUUUUAGUGAAACAGAAGGCGCUUAGUGCG
apparent Kd [3]: 17.6 nM | apparent Kd [4]: 14.9 nM

AAAUUGUGAGGAUAUUCGAUGUACUCGGAGACGAGUAUAUCGGAGAAGGCACAUGAGGAUCACCCAUGUUCCUU
apparent Kd [3]: 17.6 nM | apparent Kd [4]: 92.6 nM

GGCUACGUUUCGUAGCAGCUAGGUGAGGAUAUUCAAUUUUUCACAUGAGGAUCACCCAUGUAUGUGAAGAAGGCGCCUAGAAAC
apparent Kd [1]: 11.2 nM | apparent Kd [2]: 5.14 nM

GUAUGCAUGAGGUAGGAUAUCCAAAACAAAACAUGAGGAUCACCCAUGUAAACAAACAACAAAUGGGAGAAGGACCACAUGUAUAC
apparent Kd [1]: 24.4 nM | apparent Kd [2]: 11.3 nM

GUUAGUAUCUAGGAUAUCUAGUACAUAGUAUCUAGAGAAGGAGAUACAUGAGGAUCACCCAUGUUCUGUGUUCU
apparent Kd [3]: 25.4 nM | apparent Kd [4]: 70.4 nM

AGCUAGUCAGGAUAUACGCAAACGAACGAAGCAGUGAAGGGACAUGAGGAUCACCCAUGUAGAAGGGACUAGCA
apparent Kd [3]: 24.5 nM | apparent Kd [4]: 140 nM

AUACAUGAGGAUCACCCAUGUCAGCGGCAGUGCUGCAGAUCAAGAAGGGAUCCCGUGGGCCGGGAUCAGGAUAUUGAUCCUGCA
apparent Kd [1]: 105 nM | apparent Kd [2]: 18.6 nM

GGGUUGUGAGGAUAUUAGUUGUACGUCAAUAGACGUGUGGGUGAGAAGGCACAUGAGGAUCACCCAUGUUCCUG
apparent Kd [3]: 181 nM | apparent Kd [4]: 169 nM

GAAGAGACAGGAUAUACAUGAGGAUCACCCAUGUGAGUAUGUUGGAGGCGGAGGAGGUGUAGAAGGGUCAAAGA
apparent Kd [3]: 24.3 nM | apparent Kd [4]: 26.1 nM

UGGUGAAAUGUAGGAUAUGGAAAUAAAUUUUAACCAGAAGGACAUGAGGAUCACCCAUGUGAUAGAGAAUUAAUAAUAUCUCCU
apparent Kd [3]: 18.6 nM | apparent Kd [4]: 29.9 nM

UUACCUCAUGAGAAGGACAUGAGGAUCACCCAUGUAGGAUAUCGUGGGACAGUGGAAUUGAAUCUUCGGAUUCAAUAACUCUAU
apparent Kd [1]: 327 nM | apparent Kd [2]: 26.1 nM

UGAUCUUGAGUCAGGAUAUGCUGGUUUUUUUUUUAGCAGAAGGGACAUGAGGAUCACCCAUGUUCUCACUUUUU
apparent Kd [3]: 16.1 nM | apparent Kd [4]: 20.2 nM

GGUGGACAUGAGGAUCACCCAUGUGAGGAUAUCGGCUGGCUACUCGCUGACGGCUGCUCGAGAAGGCGCAUUGU
apparent Kd [3]: 46.3 nM | apparent Kd [4]: 95.6 nM

UUGGACGUCGUAGGAUAUGUAGGAUAUUCCUACAUGAGGAUCACCCAUGUUGACAUGGAAGAAGGACAGAAGGACUAUGUCCAU
apparent Kd [1]: 195 nM | apparent Kd [2]: 8.53 nM

GCGAACUGUGUAGGAUAUUGAGCACUUUUGGAGCAAGAAGGACACCAAGUGCUGACUAUACAUGAGGAUCACCCAUGUUCAGCA
apparent Kd [1]: 30.9 nM | apparent Kd [2]: 17.1 nM

AAUGGGCACCAGAAGGACAUGAGGAUCACCCAUGUAGGAUAUGGGCGUUGAAGAUGUCGGAACGAGUUGCUGGAAAGAUAUGGA
apparent Kd [1]: 194 nM | apparent Kd [2]: 20.6 nM

CUACCUUAUGAGAAGGCGAUCAUGAAACAUGAUCGAGGAUAUCAUGUAAACAUGAGGAUCACCCAUGUAUGGGUAUUAUGGUAC
apparent Kd [1]: 98.5 nM | apparent Kd [2]: 27.3 nM

CGCUACACCCAGAAGGACAUGAGGAUCACCCAUGUAGGAUAUGGGAGACACAGUCCCGUGUAGAGAAACUACGCUAGUGUAGCG
apparent Kd [1]: 344 nM | apparent Kd [2]: 112 nM

UCGGCGCGAGGAUAUACGUUUGCUUUUUUGGGUCGUUGCGUACAUGAGGAUCACCCAUGUAGAAGGCGCGCCGC
apparent Kd [3]: 27.4 nM | apparent Kd [4]: 187 nM

AGUGCGUAUGUGAGGAUAUGCUGGUCCUUGGCUCGGCAGAAGGCACAUGAGGAUCACCCAUGUGGUGUCGUACC
apparent Kd [3]: 33 nM | apparent Kd [4]: 151 nM

UACAACUUCGUAGGAUAUGUAUAUAAUUUCUACAUGAGGAUCACCCAUGUUAGCAUUUUUUAUUGACAGAAGGACGUAAUCUAA
apparent Kd [1]: 7.55 nM | apparent Kd [2]: 5.89 nM

UUAAUUUGUCAAGGAUAUGUAAUAUAGAUUAGAAAACAUGAGGAUCACCCAUGUAUAUGGUGGGAACAGAAGGUGAAUGGUUUA
apparent Kd [3]: 189 nM | apparent Kd [4]: 160 nM

GCACGACAUGUAGGAUAUCGAGCGCCGAGCGCUCGAGAAGGACAUGAGGAUCACCCAUGUAUUCCGAGUGAGUCAGGUCGUGCA
apparent Kd [3]: 17.5 nM | apparent Kd [4]: 23.4 nM

AAUUUACAGCUAGGAUAUACAUGAGGAUCACCCAUGUAAUCAUAGGAUGUUAUCAUUGUAUGAGUGUAGAAGGAGCAAAUAAGA
apparent Kd [3]: 6.73 nM | apparent Kd [4]: 6.74 nM

GGACGUCACAUUAACAUGAGGAUCACCCAUGUAAAAUAACAUGAGGAUAUGGAUCCUAAUUGGAUCCAGAAGGCAUGGACGUCC
apparent Kd [1]: 7.66 nM | apparent Kd [2]: 5.58 nM

AUUUGACACGUAGGAUAUCGCUCAAAUUUAACACGAGAAGGACGAACAUGAGGAUCACCCAUGUAACAUGGUGUAGUUUAUUUG
apparent Kd [3]: 62.7 nM | apparent Kd [4]: 88.1 nM

AUUAUUUAUAGUUAUUGGUAAUUGACAGAAGGUGAAAGUGUCACAUGAGGAUCACCCAUGUUCUUCAAGGAUAUGUUGGUAUAC
apparent Kd [1]: 88.3 nM | apparent Kd [2]: 14 nM

ACAUGAGGAUCACCCAUGUUAAACGAGGAUAUUUGACUGCACAUGAGGUUCACCCAUGUUCUGCCGAAGAAGGUGUAAAUAAUU
apparent Kd [1]: 39.2 nM | apparent Kd [2]: 31.2 nM

GGCAUGCAAAUAAAACAUGAGGAUCACCCAUGUGAGUCUCAUGAGGAUAUGCAGGUCAAAGACUUGCAGAAGGCAUGGCGUGCC
apparent Kd [1]: 1950 nM | apparent Kd [2]: 132 nM

UGUUCGUCAGGAUAUUCUACUUAUUACAUGAGGAUCACCCAUGUGUAUGUACAAGGGUGUGAAGAAGGGACUUUUU
apparent Kd [3]: 719 nM | apparent Kd [4]: 260 nM

AAUGUCAGAAAGGAUAUGUAACUUGUAACUGUGACAGAAGGUUCGACAUGAGGAUCACCCAUGUUGAUCCAGGU
apparent Kd [3]: 14.1 nM | apparent Kd [4]: 26.4 nM

CUUUUGUGAGGAUAUCAGGUGUGCUAGCGUACUGGUACAUCUGAGAAGGCACAUGAGGAUCACCCAUGUUUCUU
apparent Kd [3]: 32.9 nM | apparent Kd [4]: 75.5 nM

UCGUUUAUACAAGGAUAUCAAUUAUAGCUAAAUUCAACAUGAGGAUCACCCAUGUAACUAUGGAGUGAGAAGGUGUAAUGGCUU
apparent Kd [1]: 116 nM | apparent Kd [2]: 310 nM

UUAUAUAGUGUGAGGAUAUGCUGGUCCUUGGAUCAGCAGAAGGCACAUGAGGAUCACCCAUGUAGUUAAUUAUA
apparent Kd [3]: 32 nM | apparent Kd [4]: 122 nM

CUGCUCCGUGUAGGAUAUGCGUACAACCAAUAUGCAGAAGGACAUGAGGAUCACCCAUGUAUGUUAUUAUCACGUGAAGCGUCC
apparent Kd [3]: 22.3 nM | apparent Kd [4]: 61.1 nM

CAAAACGUCGAGAAGGGCUCAGCGCAAGUGCCAGCAGGAUAUCGACAUGAGGAUCACCCAUGUCGUAUUUCAGGGUAGAUUUCA
apparent Kd [3]: 8.66 nM | apparent Kd [4]: 34.9 nM

AACAGACAUGAGGAUCACCCAUGUAGAAUUAUGGGAGGAUAUACAAAGACGAGAGUCAGAGUAGAAGGCCUAGGAC
apparent Kd [1]: 46.5 nM | apparent Kd [2]: 29.9 nM

UGUUGUAUUACAGGAUAUCUAUUAGUUUUAUAUAGAGAAGGGUAUUCACAUGAGGAUCACCCAUGUAUAUACGAGGAAGUUGUG
apparent Kd [1]: 43.4 nM | apparent Kd [2]: 45.5 nM

AUUAAUCAGCAGGAUAUAAGUAUCUGAUGGUGGUUAGAAGGGCUGACAUGAGGAUCACCCAUGUGCUCUUCGUG
apparent Kd [3]: 11.4 nM | apparent Kd [4]: 13.8 nM

GUAUUAUAGAUCCAUUUAUUCAACAUGAGGAUCACCCAUGUGCAGGAUAUCGUGUGUUUUAUAUUCGAGAAGGGCAAAUUCAUU
apparent Kd [3]: 28.9 nM | apparent Kd [4]: 81.8 nM

UAAAUAAAGUAAGGAUAUACAUGAGGAUUUCUCGUAGAAGGUACAAGACAUGAGGAUCACCCAUGUAUCGCUCCGUAGAGCGUA
apparent Kd [1]: 138 nM | apparent Kd [2]: 237 nM

AGUUAAUGCACAUGAGGAUCACCCAUGUCACUUUAUAGGAGACAGGAUAUGCAUGCCAUCAAUGUGCAGAAGGGUCACCACCGA
apparent Kd [1]: 85.6 nM | apparent Kd [2]: 147 nM

UGUGUCUGUAGAGGAUAUCCGGGCGUUCUGCUAGGAGAAGGCUGCAACACAUGAGGAUCACCCAUGUAGGUUGUGUCUCUCUAC
apparent Kd [3]: 4.82 nM | apparent Kd [4]: 9.87 nM

UUUAUUAAUUAAUAUAAUAAGAUCACAUGAGGAUCACCCAUGUAGGAUAUCAGCUCGAUUAGAGCUGAGAAGGACAUAAUUAUA
apparent Kd [3]: 34.8 nM | apparent Kd [4]: 110 nM
